The nature of series [1]: Dissociation constant, pKa of the compound. The series is classed as physicochemical.
For series [2], the system named is Trypanosoma cruzi. In words: Antitrypanosomal activity against amastigotes of Trypanosoma cruzi Tulahuen C4 infected in rat L6 cells after 72 hrs by alamar blue assay. The note with it: Tulahuen C4, L6, 72 h. A general note: Resazurin is reduced to fluorescent resorufin, in cell work by metabolically active cells.
Series [3] can be described thus: Selectivity index, ratio of IC50 for rat L6 cells to IC50 for Trypanosoma brucei rhodesiense STIB 900. It is filed as toxicity, cell-based. The note with it: L6 cells versus Trypanosoma brucei rhodesiense STIB 900, read-out: Ratio IC50. An outline of the steps: (§1)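 Selectivity index is the L6 myoblast IC50 divided by the IC50 for each parasite. L. donovani was tested as axenic amastigotes. Both IC50s came from 96-well dose-response screens fitted by linear regression of sigmoidal curves.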

The next series relates to Salmonella typhimurium. As to the kind of experiment: Induction of mutagenesis in Salmonella Typhimurium by Ames test. The series is classed as toxicity, organism-based. The note with it: salmonella enterica subsp. enterica serovar typhimurium.
Series [4] in a line: Selectivity index, ratio of IC50 for rat L6 cells to IC50 for Trypanosoma cruzi Tulahuen C4. It is filed as toxicity, cell-based. The following applies: L6 cells versus Trypanosoma cruzi Tulahuen C4, read-out: Ratio IC50. The essentials:
as §1

Series [5] deals with Trypanosoma cruzi. As to the kind of experiment: Ratio of benznidazole IC50 to compound IC50 for Trypanosoma cruzi Tulahuen C4 infected in rat L6 cells after 72 hrs by alamar blue assay. It is filed as functional.
For a further series, the system named is L6. As to the kind of experiment: Cytotoxicity against rat L6 cells after 72 hrs by alamar blue assay. It is filed as cell-based. The following applies: L6, 72 h. An outline of the steps: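 Run in 96-well plates with a compound dose series. T. cruzi was tested as amastigotes inside infected L6 rat skeletal myoblasts. Uninfected L6 cells were used for cytotoxicity. IC50 was obtained by linear regression from sigmoidal dose–inhibition curves.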

Series [6] concerns Trypanosoma brucei brucei. As to the kind of experiment: Ratio of IC50 for blood-stream Trypanosoma brucei brucei expressing type 1 nitroreductase in the absence of tetracycline to IC50 for tetracycline-induced blood-stream Trypanosoma brucei brucei overexpressing type 1 nitroreductase. The series is classed as functional. The essentials: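 Each culture seeded at 1 × 10^3 per ml, given compound for 3 days at 37 °C, then Alamar blue added for 16 h. IC50 taken from cell density, and the ratio is uninduced over induced.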

Series [7] deals with Trypanosoma brucei brucei. As to the kind of experiment: Antitrypanosomal activity against blood-stream Trypanosoma brucei brucei after 3 days by alamar blue assay. The series is classed as functional, organism-based. The note with it: 72 h. An outline of the steps: (§2)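 Bloodstream-form parasites seeded at 1 × 10^3 per ml in growth medium with a range of nitrotriazole or nifurtimox concentrations, no tetracycline. Incubated 3 days at 37 °C, then Alamar blue added for a further 16 h. IC50 taken from culture cell density.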

A further series concerns Leishmania donovani. As to the kind of experiment: Antileishmanial activity against Leishmania donovani MHOM-ET-67/L82 axenic amastigotes after 72 hrs by alamar blue assay. The note with it: MHOM-ET-67/L82, 72 h.
For series [8], the system named is Trypanosoma brucei rhodesiense. As to the kind of experiment: Antitrypanosomal activity against blood stream form of Trypanosoma brucei rhodesiense STIB 900 […] after 72 hrs by alamar blue assay. The series is classed as functional, organism-based. The note with it: STIB 900, 72 h.
The nature of series [9]: Selectivity index, ratio of IC50 for rat L6 cells to IC50 for Leishmania donovani MHOM-ET-67/L82. It is filed as toxicity, cell-based. The following applies: L6 cells versus Leishmania donovani MHOM-ET-67/L82, read-out: Ratio IC50. An outline of the steps:
as §1

The subject of series [10] is Trypanosoma brucei brucei. As to the kind of experiment: Antitrypanosomal activity against blood-stream Trypanosoma brucei brucei expressing type 1 nitroreductase after 3 days by alamar blue assay in absence of tetracycline. It is filed as functional, organism-based. The note with it: 72 h. The essentials: as §2
Series [11] relates to Trypanosoma brucei brucei. As to the kind of experiment: Antitrypanosomal activity against tetracycline-induced blood-stream Trypanosoma brucei brucei overexpressing type 1 nitroreductase after 3 days by alamar blue assay. The following applies: 72 h. The series is classed as functional, organism-based. The essentials: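 Bloodstream-form parasites carrying inducible TbNTR, with expression induced by tetracycline (1 μg/mL). Seeded at 1 × 10^3 per ml with a range of nitrotriazole or nifurtimox concentrations. Incubated 3 days at 37 °C, then Alamar blue added for 16 h. IC50 taken from cell density.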

Series [12] deals with Trypanosoma cruzi. In words: Antitrypanosomal activity against amastigote form of Trypanosoma cruzi Tulahuen C4 infected in rat L6 cells after 72 hrs by alamar blue assay. The following applies: Tulahuen C4, L6, 72 h.

A word on the pKa: it is the pH at which an ionisable group is half protonated. Read a high pKa as a group that holds its proton tightly. What is called IC50 is the midpoint of a concentration-inhibition curve. Read a high IC50 as lower potency. `Cl.O=[N+]([O-])c1ncn(CCCNCc2cc(C(F)(F)F)cc(C(F)(F)F)c2)n1` showed a pKa in series [1] of 9.44. Besides, the IC50 in the series on Trypanosoma cruzi [2] was 0.169 µM; in the series on L6, 138 µM; in series [7], 7.83 µM; in the series with Leishmania donovani it was 11.1 µM; in [8] it was 7.84 µM; in series [10], 11.1 µM. Further, it took 0.76 µM to reach half-maximal inhibition in [11] (IC50). Further, the results for the selectivity ratio in series [3], in [4] and in [9] were 18, 816 and 12, respectively. Also, the Activity entry with Salmonella typhimurium is listed as “Non-toxic”. The “Ratio IC50” value worked out at 8 in the series on Trypanosoma cruzi [5] and 14 in series [6].

Turning to `Cl.O=[N+]([O-])c1ncn(CCCNc2ccnc3cc(Cl)ccc23)n1`, in series [1], the pKa turned out to be 7.31. For the same compound, the 50% inhibitory concentration (IC50) in the series on Trypanosoma cruzi [2] turned out to be 0.607 µM; with L6, 143 µM; in the series with Leishmania donovani, 45.8 µM; in series [8], 0.309 µM. In addition, the figures for the selectivity ratio in series [3], in [4] and in [9] were 463, 236 and 3, respectively. Further, in the series on Salmonella typhimurium, the Activity result is on record as “Non-toxic”. Also, the “Ratio IC50” value with Trypanosoma cruzi [5] was 2.2.

Turning to `Cl.O=[N+]([O-])c1ncn(CCCNc2nc(-c3ccccc3)nc3ccccc23)n1`, the pKa in series [1] came to 5.06. Also, the IC50 in the series on Trypanosoma cruzi [2] came out at 1.48 µM; in the series with L6, 97 µM; in series [7], 2.63 µM; with Leishmania donovani it was 9.48 µM; in series [8], 1.42 µM; in [10], 4.48 µM. Half-maximal inhibition in series [11] (IC50) required 0.07 µM. In addition, the selectivity ratio was determined as 68 in series [3], 66 in [4] and 10 in series [9]. Further, in the series on Salmonella typhimurium, the Activity result is “Non-toxic”. Further, the “Ratio IC50” value in the series with Trypanosoma cruzi [5] is on record as 0.9; in series [6] it was 64.

In the case of `O=C(Cn1ccnc1[N+](=O)[O-])NCc1ccccc1` [BENZNIDAZOLE], the “Ratio IC50” value in the series on Trypanosoma cruzi [5] worked out at 1. In the series on Trypanosoma cruzi [12], this compound came in with an IC50 of 1.35 µM.

For the origin of these results see ChEMBL document CHEMBL1921780, “Novel 3-nitro-1H-1,2,4-triazole-based aliphatic and aromatic amines as anti-chagasic agents” (J Med Chem, 2011).
